The results in this text go back to ChEMBL document CHEMBL5154945, “Discovery and Optimization of Pyrrolopyrimidine Derivatives as Selective Disruptors of the Perinucleolar Compartment, a Marker of Tumor Progression toward Metastasis” (J Med Chem, 2022).

pKi: −log10 of the molar value.

A short description of data set [1]: AUC (0 to 48 hrs) in female BALB/c mouse at 25 mg/kg, ip at 48 hrs by LC-MS/MS analysis. The class given is ADME, organism-based. On the set-up: time 48 hrs, dose 25 mg/kg, route ip. Conditions: in vivo. The procedure, abridged: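 Fed female BALB/c mice, about 6–8 weeks old and 25–30 g, received a single IP dose. The vehicle was 5-10% NMP + 20% PEG400 + 70-75% (25% HP-β-CD in water), with the drug at 2.5/0.5 mg/mL. Blood was taken by retro-orbital puncture under isoflurane into K2EDTA tubes, 3 mice per time point, over 48 h. Plasma was prepared at 2000 g, 5 min, 4 °C, and measured by LC/MS/MS.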

In another data set the test system is SNB-75. The data set is described as follows: Anticancer activity against human SNB-75 cells assessed as cell growth inhibition. Conditions: dose 1-100 µM, DDE = dose-dependent effect. The class given is functional, cell-based.
The test system of the next data set is UACC-257. The data set is described as follows: Anticancer activity against human UACC-257 cells assessed as cell growth inhibition. The class given is functional, cell-based. Conditions: dose 1-100 µM, DDE = dose-dependent effect.
A further data set has as its system UACC-62. The data set is described as follows: Anticancer activity against human UACC-62 cells assessed as cell growth inhibition. It is filed as functional, cell-based. The settings on record: dose 1-100 µM, DDE = dose-dependent effect.
In another data set the test system is OVCAR-3. The data set is described as follows: Anticancer activity against human OVCAR-3 cells assessed as cell growth inhibition. The class given is functional, cell-based. The settings on record: dose 1-100 µM, DDE = dose-dependent effect.
The subject of another data set is A498. The experiment in a line: Anticancer activity against human A498 cells assessed as cell growth inhibition. The settings on record: dose 1-100 µM, DDE = dose-dependent effect. It is filed as functional, cell-based.
A further data set concerns DU-145. The data set is described as follows: Anticancer activity against human DU-145 cells assessed as cell growth inhibition. The class given is functional, cell-based. The settings on record: dose 1-100 µM, DDE = dose-dependent effect.
The target of data set [2] is Beta-1 adrenergic receptor (Homo sapiens) (UniProt P08588). The data set is described as follows: Binding affinity to beta1 receptor (unknown origin) at 10000 nM by radioligand displacement assay relative to control. For orientation: Loss of bound radioactivity is the signal in a displacement assay; it reports binding, not function.
The target of data set [3] is D(3) dopamine receptor (Homo sapiens) (UniProt P35462). The experiment in a line: Binding affinity to D3 receptor (unknown origin) at 10000 nM by radioligand displacement assay relative to control.
The target in data set [4] is Mu-type opioid receptor (Homo sapiens) (UniProt P35372). The experiment in a line: Binding affinity to MOR receptor (unknown origin) at 10000 nM by radioligand displacement assay relative to control.
Another data set concerns the target Histamine H1 receptor (Homo sapiens, UniProt P35367). The experiment in a line: Binding affinity to H1 receptor (unknown origin) by radioligand displacement assay.

Chain of Mu-type opioid receptor (Homo sapiens) (P35372 whole entry): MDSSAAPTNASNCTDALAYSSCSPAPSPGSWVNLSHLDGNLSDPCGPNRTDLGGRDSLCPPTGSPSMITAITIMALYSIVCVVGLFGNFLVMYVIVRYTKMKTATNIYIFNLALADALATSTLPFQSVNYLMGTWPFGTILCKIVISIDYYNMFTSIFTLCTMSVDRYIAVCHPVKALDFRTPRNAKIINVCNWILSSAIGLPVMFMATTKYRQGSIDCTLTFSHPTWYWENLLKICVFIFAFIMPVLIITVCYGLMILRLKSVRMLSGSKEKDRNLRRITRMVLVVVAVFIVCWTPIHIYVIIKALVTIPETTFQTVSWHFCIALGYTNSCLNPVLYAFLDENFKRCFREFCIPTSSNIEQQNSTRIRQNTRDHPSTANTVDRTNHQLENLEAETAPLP
Chain of D(3) dopamine receptor (Homo sapiens) (P35462 whole entry): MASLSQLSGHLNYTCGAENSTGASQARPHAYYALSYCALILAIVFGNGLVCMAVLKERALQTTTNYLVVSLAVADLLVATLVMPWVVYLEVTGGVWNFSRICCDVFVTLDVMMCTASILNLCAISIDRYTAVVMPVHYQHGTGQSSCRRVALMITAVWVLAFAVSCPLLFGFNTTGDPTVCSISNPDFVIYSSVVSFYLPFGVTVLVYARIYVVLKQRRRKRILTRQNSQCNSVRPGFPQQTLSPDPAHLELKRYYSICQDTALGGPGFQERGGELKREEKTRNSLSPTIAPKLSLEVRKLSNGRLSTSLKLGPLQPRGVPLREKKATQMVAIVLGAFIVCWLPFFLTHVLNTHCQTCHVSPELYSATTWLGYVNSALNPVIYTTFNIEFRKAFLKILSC
Chain of Beta-1 adrenergic receptor (Homo sapiens) (P08588 whole entry, looked up): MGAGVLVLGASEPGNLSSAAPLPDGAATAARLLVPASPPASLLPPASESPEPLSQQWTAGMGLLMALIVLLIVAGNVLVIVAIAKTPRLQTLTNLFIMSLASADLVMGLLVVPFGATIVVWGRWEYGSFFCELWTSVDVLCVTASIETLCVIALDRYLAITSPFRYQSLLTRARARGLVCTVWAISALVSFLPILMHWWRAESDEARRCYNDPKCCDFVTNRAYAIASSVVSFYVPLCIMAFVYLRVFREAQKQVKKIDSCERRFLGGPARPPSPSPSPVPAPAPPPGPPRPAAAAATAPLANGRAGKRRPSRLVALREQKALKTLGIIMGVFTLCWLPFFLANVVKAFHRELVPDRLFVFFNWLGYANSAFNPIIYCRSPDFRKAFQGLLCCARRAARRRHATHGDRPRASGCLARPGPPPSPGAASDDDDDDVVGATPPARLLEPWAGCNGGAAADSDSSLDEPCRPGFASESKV
Chain of Histamine H1 receptor (P35367 whole entry): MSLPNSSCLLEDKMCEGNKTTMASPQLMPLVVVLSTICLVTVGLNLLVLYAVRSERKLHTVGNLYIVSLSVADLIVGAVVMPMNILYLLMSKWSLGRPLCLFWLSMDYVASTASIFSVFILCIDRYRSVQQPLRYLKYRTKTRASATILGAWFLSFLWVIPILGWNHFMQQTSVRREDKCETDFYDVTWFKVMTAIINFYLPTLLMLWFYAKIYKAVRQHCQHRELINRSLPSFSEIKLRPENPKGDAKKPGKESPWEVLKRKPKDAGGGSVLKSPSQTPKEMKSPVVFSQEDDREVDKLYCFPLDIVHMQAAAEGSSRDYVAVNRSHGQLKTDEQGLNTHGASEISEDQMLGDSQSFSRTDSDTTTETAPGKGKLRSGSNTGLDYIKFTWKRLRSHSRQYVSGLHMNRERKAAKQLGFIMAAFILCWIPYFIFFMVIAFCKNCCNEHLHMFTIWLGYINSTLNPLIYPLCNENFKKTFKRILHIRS

For the molecule `N=c1c2c(-c3ccccc3)c(-c3ccccc3)n(Cc3ccccc3)c2ncn1[C@H]1CC[C@H](O)CC1` [ML-246], the exposure (AUC) (usually the area under the concentration-time curve, a measure of exposure) in [1] worked out at 57.64 µM·h. Further, the Activity result in the data set with SNB-75, in the data set with UACC-257, in the data set with UACC-62, in the data set on OVCAR-3, with A498 and with DU-145 was “Dde” throughout. Further, the Activity in data set [2], in data set [3] and in data set [4] was less than 50% throughout. The negative-log Ki (pKi) – broadly, the Ki on a negative log10 scale, so that one unit is a factor of ten – on Histamine H1 receptor was 5.45.
